The source of these data is ChEMBL document CHEMBL3588840, “An Isoflavone from Leiophyllum buxifolium and Its Antiproliferative Effect” (J Nat Prod, 2015).

One experiment concerns MDA-MB-231. The experiment is described as follows: Antiproliferative activity against human MDA-MB-231 cells assessed as inhibition of cell proliferation incubated for 72 hrs by SRB assay. In kind it is functional, cell-based. As to conditions: MDA-MB-231, 72 h. The method, boiled down: (§1)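 Seeded at 1 × 10^4 cells/well (MCF-7: EMEM + 10% FBS; MDA-MB-231: EMEM + 10% NuSerum; NIH3T3: DMEM + 5% NuSerum + 1% antibiotics). Exposed to 1.25–40 μM final (DMSO stock diluted in water) for 72 h at 37 °C, 5% CO2. Day-0 plate used. Fixed with TCA (10% final, 4 °C, 1 h), stained with 0.4% SRB, dye dissolved in 10 mM Tris. IC50 derived. Podophyllotoxin and 0.5% DMSO as controls.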
In general terms: Sulforhodamine B stains cellular protein and so reports cell mass.

The test system of another experiment is MCF7. The experiment is described as follows: Antiproliferative activity against human MCF7 cells assessed as inhibition of cell proliferation incubated for 72 hrs by SRB assay. In kind it is functional, cell-based. Particulars: MCF7, 72 h. The procedure, abridged:
as §1

Experiment [1] is described as follows: Antiproliferative activity against mouse NIH/3T3 cells assessed as inhibition of cell proliferation incubated for 72 hrs by SRB assay. In kind it is cell-based. As to conditions: NIH3T3, 72 h. The procedure, abridged: as §1
In the next experiment the test system is Artemia salina. Put plainly: Cytotoxicity against Artemia salina assessed as induction of shrimp mortality incubated for 24 hrs. In kind it is functional. As to conditions: for LC50: read-out: LD50 (the source's name).

As to `COc1c(C)c(O)c2c(=O)c(-c3ccc(O)cc3)coc2c1C`, the values for the IC50 (in the experiment with MDA-MB-231; in the experiment with MCF7; in experiment [1]) were 7 µM, above 40 µM and above 40 µM, respectively. The Activity entry in the experiment on Artemia salina was “Dose-dependent effect”. Also, the LC50 in the experiment with Artemia salina worked out at 20.2 µM.
Consider `COc1cc([C@@H]2c3cc4c(cc3[C@H](O)[C@H]3COC(=O)[C@H]23)OCO4)cc(OC)c1OC` [PODOFILOX], for which the IC50 in the experiment with MDA-MB-231 worked out at 0.079 µM; in experiment [1] it was 0.084 µM.
For the compound `COc1c(C)c(O)c2c(=O)cc(-c3ccc(O)cc3)oc2c1C` [SIDEROXYLIN], the IC50 with MDA-MB-231 was 36.9 µM; in the experiment with MCF7, 14.7 µM; in experiment [1], above 40 µM. Further, in the experiment on Artemia salina, the Activity result is “Dose-dependent effect”. The LC50 with Artemia salina is 80.1 µM.

A word on the IC50: it is the concentration needed to halve the response being measured.
